SENP6 inh: inhibitors of human SENP6 protease; inhibition, % at 10 µM; AID 2599; Recombinant SENP6 catalytic domain, aminoluciferin luminescence; actives 1.8% (n = 330,000); Q9GZR1;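 active = inhibition above about 50% at the single tested dose, limit read from the data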;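 also: plate controls were DMSO wells with enzyme for no effect and DMSO wells lacking enzyme for full effect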
SENP7 inh: blocks the human protease SENP7; Q9BQF6; recombinant SENP7, Z-RLRGG-aminoluciferin luminescence, 40 min; inhibition, % at 5 µM; actives 1.5% (n = 330,000); AID 434973;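 active = inhibition above about 50% at the single test dose, limit read from the data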;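 also: plate controls were DMSO with enzyme for no effect and no enzyme buffer wells for full effect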
SENP8 block-1: inhibitors of human SENP8 protease. purified SENP8, Z-RLRGG-aminoluciferin cleavage, luminescence. inhibition, % at 10 µM. actives 1.2% (n = 330,000). AID 2540; in the data active = inhibition above about 50%
Target sequence (Q96LD8 whole entry, looked up): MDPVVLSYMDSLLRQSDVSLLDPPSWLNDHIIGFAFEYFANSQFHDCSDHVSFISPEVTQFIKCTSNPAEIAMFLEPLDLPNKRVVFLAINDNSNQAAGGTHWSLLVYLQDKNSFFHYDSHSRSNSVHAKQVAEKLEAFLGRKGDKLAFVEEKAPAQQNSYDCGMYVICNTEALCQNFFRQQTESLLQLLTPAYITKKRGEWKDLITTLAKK
SENP8 block-2: inhibitors of human SENP8 protease. Q96LD8. recombinant SENP8, Nedd8 substrate fluorescence. inhibition, % at 20 µM. actives 0.64% (n = 360,000). AID 602440; in the data active = inhibition mostly above about 40%, no sharp cut-off; inactive = mostly below about 27%
SENP1 inh: SENP1 (human) catalytic domain inhibition; Q9P0U3; recombinant SENP1 catalytic domain, CyPet-SUMO1-YPet FRET cleavage; inhibition, % at 10 µM; actives 0.21% (n = 360,000); AID 624204;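 active = inhibition at least 30% at 10 µM, raw YFP signal under a set limit, fluorescence ratio 0.5 to 1.5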;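 also: 0% = enzyme with DMSO and 100% = no enzyme wells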
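Test system: hSENP1 catalytic domain, recombinant; Amount: 20 pM final SENP1 enzyme; Medium: Tris pH 8 buffer plus EDTA, NaCl, BME, BSA, NP40, catalase; Schedule: 50 min enzyme reaction, room temperature, light-protected; Technique: FRET fluorescence in CFP and YFP emission channels; Controls: no-enzyme wells low, DMSO-plus-enzyme wells high control.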
SENP8 confirm: human SENP8 inhibition, confirmed | Recombinant SENP8, Z-RLRGG-aminoluciferin luminescence, 60 min | shares compounds with SENP7 inh | actives 40% (n = 6,200) | inhibition, % at 12.5 µM;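 active = mean inhibition across replicates above about 50%, limit read from the data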
SENP6 confirm: confirmation of human SENP6 protease inhibitors; inhibition, % at 12.5 µM; actives 58% (n = 6,200); shares compounds with SENP7 inh; recombinant SENP6, Z-RLRGG-aminoluciferin luminescence
SENP7 conf: confirmation of human SENP7 protease inhibitors; shares compounds with SENP7 inh; recombinant SENP7, Z-RLRGG-aminoluciferin luminescence, 40 min; inhibition, % at 12.5 µM; actives 69% (n = 6,200)
Casp3 select: selectivity test for SENP inhibitors: human caspase-3 inhibition; shares compounds with SENP7 inh; purified caspase-3, Z-DEVD-aminoluciferin luminescence, 60 min; inhibition, % at 12.5 µM; actives 60% (n = 6,200); AID 488918;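 active = mean inhibition above about 50%, limit read from the data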;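 also: plate controls were enzyme with DMSO for no effect and wells without caspase-3 for full effect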
Target sequence (P42574 28-227 limits assumed): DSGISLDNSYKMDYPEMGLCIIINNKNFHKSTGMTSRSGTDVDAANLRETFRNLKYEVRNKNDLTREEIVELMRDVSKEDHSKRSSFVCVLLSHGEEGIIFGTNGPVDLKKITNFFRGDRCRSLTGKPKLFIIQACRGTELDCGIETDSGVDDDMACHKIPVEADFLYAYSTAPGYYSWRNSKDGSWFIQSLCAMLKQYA
Luc interf: luminescence interference (SENP counter-screen) | shares compounds with SENP7 inh | Pre-incubated SENP8/Z-RLRGG-aminoluciferin, luciferase luminescence interference | inhibition, % at 12.5 µM | actives 39% (n = 6,200) | AID 488919;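 active = mean inhibition above about 50% when retested at one dose, limit read from the data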;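 also: plate controls were DMSO wells with completed reaction for no effect and substrate without enzyme for full effect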
* marks the source's active call; other numbers are inactive results. A selection: hits, their analogues and other compounds. The true share with any hit is near 2.5%.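 The calls were made as follows, unless noted: active = mean inhibition above about 50% in the one-dose retest (limit read from the data); inactive = the rest.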

O=C(Nc1ccc(NC(=O)C2CC2)nc1)c1ccccn1 was read as SENP6 inh 54.8*, SENP7 inh 51.7*, SENP8 block-1 4.5, SENP8 block-2 2.7, SENP1 inh 1.7, SENP8 confirm 29.9, SENP6 confirm 34.7, SENP7 conf 61.4*, Casp3 select 69.7* and Luc interf 22.6.
For Cc1cccc(C(=O)Nc2cccc(C(=O)N/N=C/c3ccc4c(c3)OCO4)c2)c1 the results were SENP6 inh 50.5*, SENP7 inh -7.1, SENP8 block-1 34.0, SENP8 block-2 -147.8, SENP1 inh -16.6, SENP8 confirm 57.5*, SENP6 confirm 45.9, SENP7 conf 45.5, Casp3 select 47.1 and Luc interf 26.1.
For O=C(CN(C(=O)c1csnn1)c1ccccc1)NCCc1ccccc1 the results were SENP6 inh -6.2, SENP7 inh -1.6, SENP8 block-1 -3.0, SENP8 block-2 13.0 and SENP1 inh -1.5.
Screening COc1ccc(CNc2nc3ccccc3n2C)c(O)c1 returned SENP6 inh 64.5*, SENP7 inh 68.4*, SENP8 block-1 41.3, SENP8 block-2 1.7, SENP1 inh 2.5, SENP8 confirm 66.6*, SENP6 confirm 64.9*, SENP7 conf 90.3*, Casp3 select 73.1* and Luc interf 71.4*.
For CCCc1ccc(-c2cc(C(=O)Nc3ccc([N+](=O)[O-])cn3)c3ccccc3n2)cc1 the results were SENP6 inh -4.0, SENP7 inh -1.4, SENP8 block-1 -5.6, SENP8 block-2 -26.7 and SENP1 inh -0.2.
For Cc1cc(/C=c2/sc3nc4ccccc4n3c2=O)c(C)n1-c1ccccn1 the results were SENP6 inh 79.3*, SENP7 inh 6.3, SENP8 block-1 90.8*, SENP8 block-2 -79.9, SENP1 inh -22.1, SENP8 confirm 31.7, SENP6 confirm 54.2*, SENP7 conf 29.2, Casp3 select 64.4* and Luc interf 1.9.
`CCCCC(=O)N/N=C(/C)C1=C(C)C(C)(C)OC1=O` gave SENP6 inh -35.4, SENP7 inh -1.7, SENP8 block-1 -5.2, SENP8 block-2 -5.9 and SENP1 inh 1.6.
For COc1cc(C(=O)Nc2sc3c(c2C(=O)O)CCC3)cc(OC)c1OC the results were SENP6 inh 22.3, SENP7 inh 8.5, SENP8 block-1 -0.9, SENP8 block-2 -198.1 and SENP1 inh -7.2.
`O=C(/C=C/Nc1ccc(Oc2ccccc2)cc1)c1ccco1` gave SENP6 inh 94.9*, SENP7 inh 97.7*, SENP8 block-1 95.2*, SENP8 block-2 -241.3, SENP1 inh -20.4, SENP8 confirm 32.1, SENP6 confirm 98.5*, SENP7 conf 102.2*, Casp3 select 95.0* and Luc interf 18.9.
CN(C)c1ccc(/C=C/C(=O)c2ccc3c(c2)OCO3)cc1 was read as SENP6 inh 90.6*, SENP7 inh 88.1*, SENP8 block-1 88.5*, SENP8 block-2 -381.4, SENP1 inh -42.3, SENP8 confirm 95.1*, SENP6 confirm 94.4*, SENP7 conf 100.6*, Casp3 select 83.3* and Luc interf 66.1*.
`Cc1noc(C)c1C(=O)OCC(=O)c1cc(C)n(Cc2ccccc2Cl)c1C` gave SENP6 inh 68.2*, SENP7 inh 25.7, SENP8 block-1 4.2, SENP8 block-2 8.2, SENP1 inh 4.4, SENP8 confirm 2.0, SENP6 confirm 9.8, SENP7 conf 45.0, Casp3 select 29.7 and Luc interf 14.3.
`Cc1ccc(C)c(NC(=S)c2ccc3ccccc3n2)c1` gave SENP6 inh 45.0, SENP7 inh 38.6, SENP8 block-1 14.0, SENP8 block-2 11.8 and SENP1 inh -2.0.

Bioassay records from PubChem BioAssay.
